Measurements gathered from unrelated publications.
Compare with care: the assays were run in different laboratories.
Target: Casein kinase I isoform gamma-2 (CSNK1G2, Homo sapiens, UniProt P78368)

SMILES	observed	action	method	concentration	quantity	value
COc1ncccc1-c1cnn2ccc(N3CCN(C(=O)OC(C)C)CC3)nc12	binding		competition with immobilised ligand	1 µM	remaining binding	100%
Cn1cc(-c2cccc(N3CCc4c(sc5c4CC(C)(C)C5)C3=O)c2CO)cc(Nc2ccncn2)c1=O	enzyme activity	inhibitor		1 µM	inhibition	6%
Nc1ncc(-c2nc(N3CCOCC3)nc(N3CCOCC3)n2)c(C(F)F)n1	binding		competition with immobilised ligand	10 µM	remaining binding	85%
COc1cc(Nc2ncc(F)c(Nc3ccc4c(n3)NC(=O)C(C)(C)O4)n2)cc(OC)c1OC	binding		competition with immobilised ligand	10 µM	inhibition	0%
Cc1nn(C)cc1-c1nc2c(N3CCN(Cc4ccc(Cl)cc4)CC3)c(Cl)cnc2[nH]1	binding		competition with immobilised ligand	1 µM	remaining binding	96%
CC(C)(C)c1cc(C=C(C#N)C#N)cc(Br)c1O	enzyme activity	inhibitor		0.5 µM	remaining activity	100%
Cn1cncc1[C@@](O)(COc1ccc(C#N)cc1-c1ccc(OC(F)(F)F)cc1)c1ccc(C#N)cc1	cell-free assay		competition with immobilised ligand	1 µM	remaining binding	64%
O=c1[nH]c2ccccc2n1C1CCN(Cc2ccc(-c3[nH]c4cc5ncnc5cc4nc3-c3ccccc3)cc2)CC1	cell-free assay			0.5 µM	remaining signal	101%
Cn1cc(-c2cc(F)cc(N3CCn4c(cc5c4CCCC5)C3=O)c2CO)cc(Nc2ccc(N3CCN(C4COC4)CC3)cn2)c1=O	enzyme activity	inhibitor		0.1 µM	inhibition	7%
